Data reported in ChEMBL document CHEMBL3259728, “Design, synthesis and biological evaluation of some novel substituted quinazolines as antitumor agents” (2014).

Legend:
Type in all cases: functional
HCT-116 = assay: Growth inhibition of human HCT116 cells at 10 uM after 48 hrs by SRB assay; conditions: HCT-116, 48 h, read-out: GI
How it was run: (§1)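 NCI-60 primary one-dose screen run at the US NCI, with human tumour lines from nine cancer types. Compound added once at 10^-5 M, followed by 48 h incubation. End point was sulforhodamine B protein staining read spectrophotometrically. Result given as percent growth of treated cells against untreated controls, reported as % growth inhibition.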

[1] = Growth inhibition of human HOP92 cells at 10 uM after 48 hrs by SRB assay; conditions: HOP-92, 48 h, read-out: GI; how it was run: as §1
RPMI-8226 = assay: Growth inhibition of human RPMI8226 cells at 10 uM after 48 hrs by SRB assay; conditions: RPMI-8226, 48 h, read-out: GI; how it was run: as §1
SK-OV-3 = assay: Growth inhibition of human SKOV3 cells at 10 uM after 48 hrs by SRB assay; conditions: SK-OV-3, 48 h, read-out: GI; how it was run: as §1
NCI-H226 = assay: Growth inhibition of human NCI-H226 cells at 10 uM after 48 hrs by SRB assay; conditions: NCI-H226, 48 h, read-out: GI; how it was run: as §1
[2] = Growth inhibition of human RXF393 cells at 10 uM after 48 hrs by SRB assay; conditions: RXF 393, 48 h, read-out: GI; how it was run: as §1
COLO 205 = assay: Growth inhibition of human COLO205 cells at 10 uM after 48 hrs by SRB assay; conditions: COLO 205, 48 h, read-out: GI
How it was run: (§2)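 NCI primary one-dose screen. A single concentration of 10^-5 M was added to the cell culture, followed by 48 h incubation and an SRB protein-dye endpoint read spectrophotometrically. Results are growth percentage relative to untreated control cells, reported as % growth inhibition.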

[3] = Growth inhibition of human OVCAR5 cells at 10 uM after 48 hrs by SRB assay; conditions: OVCAR-5, 48 h, read-out: GI; how it was run: as §1
MDA-MB-468 = assay: Growth inhibition of human MDA-MB-468 cells assessed as cell growth at 10 uM after 48 hrs by SRB assay; conditions: MDA-MB-468, 48 h, read-out: GI; how it was run: as §1
SNB-19 = assay: Growth inhibition of human SNB19 cells at 10 uM after 48 hrs by SRB assay; conditions: SNB-19, 48 h, read-out: GI; how it was run: as §1
[4] = Growth inhibition of human UACC62 cells at 10 uM after 48 hrs by SRB assay; conditions: UACC-62, 48 h, read-out: GI; how it was run: as §1
SW-620 = assay: Growth inhibition of human SW620 cells at 10 uM after 48 hrs by SRB assay; conditions: SW-620, 48 h, read-out: GI; how it was run: as §1
Malme-3M = assay: Growth inhibition of human MALME-3M cells at 10 uM after 48 hrs by SRB assay; conditions: read-out: GI; how it was run: as §1
[5] = Growth inhibition of human NCI-ADR-RES cells at 10 uM after 48 hrs by SRB assay; conditions: read-out: GI; how it was run: as §1
[6] = Growth inhibition of human OVCAR3 cells at 10 uM after 48 hrs by SRB assay; conditions: OVCAR-3, 48 h, read-out: GI; how it was run: as §1
[7] = Growth inhibition of human UO31 cells at 10 uM after 48 hrs by SRB assay; conditions: UO-31, 48 h, read-out: GI; how it was run: as §1
[8] = Growth inhibition of human HCC2998 cells at 10 uM after 48 hrs by SRB assay; conditions: HCC 2998, 48 h, read-out: GI; how it was run: as §1
SK-MEL-5 = assay: Growth inhibition of human SK-MEL-5 cells at 10 uM after 48 hrs by SRB assay; conditions: SK-MEL-5, 48 h, read-out: GI; how it was run: as §1
DU-145 = assay: Growth inhibition of human DU145 cells at 10 uM after 48 hrs by SRB assay; conditions: DU-145, 48 h, read-out: GI; how it was run: as §1
NCI-H522 = assay: Growth inhibition of human NCI-H522 cells at 10 uM after 48 hrs by SRB assay; conditions: NCI-H522, 48 h, read-out: GI; how it was run: as §1
[9] = Growth inhibition of human Hs578T cells at 10 uM after 48 hrs by SRB assay; conditions: Hs-578T, read-out: GI; how it was run: as §1
A549 = assay: Growth inhibition of human A549 cells at 10 uM after 48 hrs by SRB assay; conditions: A549, 48 h, read-out: GI; how it was run: as §2
SNB-75 = assay: Growth inhibition of human SNB75 cells at 10 uM after 48 hrs by SRB assay; conditions: SNB-75, 48 h, read-out: GI; how it was run: as §1
KM12 = assay: Growth inhibition of human KM12 cells at 10 uM after 48 hrs by SRB assay; conditions: KM12, 48 h, read-out: GI; how it was run: as §1
HT-29 = assay: Growth inhibition of human HT-29 cells at 10 uM after 48 hrs by SRB assay; conditions: HT-29, 48 h, read-out: GI; how it was run: as §1
[10] = Growth inhibition of human SF539 cells at 10 uM after 48 hrs by SRB assay; conditions: SF-539, 48 h, read-out: GI; how it was run: as §1
M14 = assay: Growth inhibition of human M14 cells at 10 uM after 48 hrs by SRB assay; conditions: M14, 48 h, read-out: GI; how it was run: as §1
[11] = Growth inhibition of human EKVX cells at 10 uM after 48 hrs by SRB assay; conditions: read-out: GI; how it was run: as §1
[12] = Growth inhibition of human BT549 cells at 10 uM after 48 hrs by SRB assay; conditions: BT-549, 48 h, read-out: GI; how it was run: as §2
HOP-62 = assay: Growth inhibition of human HOP62 cells at 10 uM after 48 hrs by SRB assay; conditions: HOP-62, 48 h, read-out: GI; how it was run: as §1
MDA-MB-435 = assay: Growth inhibition of human MDA-MB-435 cells at 10 uM after 48 hrs by SRB assay; conditions: MDA-MB-435, 48 h, read-out: GI; how it was run: as §1
SN12C = assay: Growth inhibition of human SN12C cells at 10 uM after 48 hrs by SRB assay; conditions: read-out: GI; how it was run: as §1
TK-10 = assay: Growth inhibition of human TK10 cells at 10 uM after 48 hrs by SRB assay; conditions: TK-10, 48 h, read-out: GI; how it was run: as §1
IGROV-1 = assay: Growth inhibition of human IGROV1 cells at 10 uM after 48 hrs by SRB assay; conditions: IGROV-1, 48 h, read-out: GI; how it was run: as §1
U-251 = assay: Growth inhibition of human U251 cells at 10 uM after 48 hrs by SRB assay; conditions: U-251, 48 h, read-out: GI; how it was run: as §1
SK-MEL-28 = assay: Growth inhibition of human SK-MEL-28 cells at 10 uM after 48 hrs by SRB assay; conditions: SK-MEL-28, 48 h, read-out: GI; how it was run: as §1
CCRF-CEM = assay: Growth inhibition of human CCRF-CEM cells at 10 uM after 48 hrs by SRB assay; conditions: read-out: GI; how it was run: as §2
[13] = Growth inhibition of human UACC257 cells at 10 uM after 48 hrs by SRB assay; conditions: UACC-257, 48 h, read-out: GI; how it was run: as §1

| SMILES | inhibition of growth at 10 µM (HCT-116) [%] | inhibition of growth at 10 µM [1] [%] | inhibition of growth at 10 µM (RPMI-8226) [%] | inhibition of growth at 10 µM (SK-OV-3) [%] | inhibition of growth at 10 µM (NCI-H226) [%] | inhibition of growth at 10 µM [2] [%] | inhibition of growth at 10 µM (COLO 205) [%] | inhibition of growth at 10 µM [3] [%] | inhibition of growth at 10 µM (MDA-MB-468) [%] | inhibition of growth at 10 µM (SNB-19) [%] | inhibition of growth at 10 µM [4] [%] | inhibition of growth at 10 µM (SW-620) [%] | inhibition of growth at 10 µM (Malme-3M) [%] | inhibition of growth at 10 µM [5] [%] | inhibition of growth at 10 µM [6] [%] | inhibition of growth at 10 µM [7] [%] | inhibition of growth at 10 µM [8] [%] | inhibition of growth at 10 µM (SK-MEL-5) [%] | inhibition of growth at 10 µM (DU-145) [%] | inhibition of growth at 10 µM (NCI-H522) [%] | other results |
| --- | --- | --- | --- | --- | --- | --- | --- | --- | --- | --- | --- | --- | --- | --- | --- | --- | --- | --- | --- | --- | --- |
| Cc1ccc(C2=Nc3ccc(Cl)cc3C3=NNCC(=O)NN23)cc1 | < 10 | < 10 | < 10 | < 10 | < 10 | < 10 | < 10 | < 10 | 11 | < 10 | < 10 | < 10 | < 10 | < 10 | < 10 | 18 | < 10 | < 10 | < 10 | < 10 | inhibition of growth at 10 µM [9]: < 10%; inhibition of growth at 10 µM (A549): 11%; inhibition of growth at 10 µM (SNB-75): < 10%; inhibition of growth at 10 µM (KM12): < 10%; inhibition of growth at 10 µM (HT-29): < 10%; inhibition of growth at 10 µM [10]: < 10%; inhibition of growth at 10 µM (M14): < 10%; inhibition of growth at 10 µM [11]: 12%; inhibition of growth at 10 µM [12]: < 10%; inhibition of growth at 10 µM (HOP-62): < 10%; inhibition of growth at 10 µM (MDA-MB-435): < 10%; inhibition of growth at 10 µM (SN12C): < 10%; inhibition of growth at 10 µM (TK-10): < 10%; inhibition of growth at 10 µM (IGROV-1): < 10%; inhibition of growth at 10 µM (U-251): < 10%; inhibition of growth at 10 µM (SK-MEL-28): < 10%; inhibition of growth at 10 µM (CCRF-CEM): < 10%; inhibition of growth at 10 µM [13]: < 10% |
| Cc1ccc(-c2nc3ccc(Cl)cc3c3nnnn23)cc1 | < 10 | < 10 | < 10 | 12 | < 10 | < 10 | < 10 | < 10 | < 10 | 11 | 18 | 17 | < 10 | < 10 | 11 | 24 | < 10 | < 10 | < 10 | 21 | inhibition of growth at 10 µM [9]: < 10%; inhibition of growth at 10 µM (A549): 47%; inhibition of growth at 10 µM (SNB-75): < 10%; inhibition of growth at 10 µM (KM12): < 10%; inhibition of growth at 10 µM (HT-29): < 10%; inhibition of growth at 10 µM [10]: 18%; inhibition of growth at 10 µM (M14): < 10%; inhibition of growth at 10 µM [11]: 11%; inhibition of growth at 10 µM [12]: < 10%; inhibition of growth at 10 µM (HOP-62): 51%; inhibition of growth at 10 µM (MDA-MB-435): 13%; inhibition of growth at 10 µM (SN12C): 16%; inhibition of growth at 10 µM (TK-10): < 10%; inhibition of growth at 10 µM (IGROV-1): < 10%; inhibition of growth at 10 µM (U-251): < 10%; inhibition of growth at 10 µM (SK-MEL-28): < 10%; inhibition of growth at 10 µM (CCRF-CEM): < 10%; inhibition of growth at 10 µM [13]: < 10% |
